Laboratory results reported in ChEMBL document CHEMBL4266059, “Synthesis of Cyanoenone-Modified Diterpenoid Analogs as Novel Bmi-1-Mediated Antitumor Agents” (ACS Med Chem Lett, 2018).
The source made the active and inactive calls. The calls are words filed in the database; no cut-off is given here.

Assays:
HCT-116 [1] = assay: Antiproliferative activity against human HCT116 cells after 72 hrs by SRB assay; format: functional, cell-based; settings: HCT-116, 72 h
[2] = Antiproliferative activity against HAF after 72 hrs by SRB assay; design: species or system Homo sapiens
HCT-116 [3] = assay: Potency index, ratio of PTC-209 IC50 to compound IC50 for antiproliferative activity against human HCT116 cells; format: functional
[4] = Selectivity index, ratio of IC50 for HAF to IC50 for human HT-29 cells; format: toxicity; settings: HAF cells versus HT-29 cells, read-out: Ratio IC50
HCT-8 = assay: Antiproliferative activity against human HCT8 cells after 72 hrs by SRB assay; format: functional, cell-based; settings: HCT-8, 72 h
HT-29 = assay: Antiproliferative activity against human HT-29 cells after 72 hrs by SRB assay; format: functional, cell-based; settings: HT-29, 72 h
[5] = Selectivity index, ratio of IC50 for HAF to IC50 for human HCT8 cells; format: toxicity; settings: HAF cells versus HCT8 cells, read-out: Ratio IC50
[6] = Selectivity index, ratio of IC50 for HAF to IC50 for human HCT116 cells; format: toxicity; settings: HAF cells versus HCT116 cells, read-out: Ratio IC50
HCT-116 [7] = assay: Inhibition of Bmi1 protein expression in human HCT116 cells after 8 hrs by Western blot analysis; format: functional, cell-based
HCT-116 [8] = assay: Inhibition of cancer stem cell proliferation in human HCT116 cells assessed as CD133/CD44-positive cell population at 1 uM after 48 hrs by flow cytometry (reference value: 85.1 to 86.6%); format: functional; design: scale not given: the % may be the effect or the level left
HCT-116 [9] = assay: Induction of apoptosis in human HCT116 cells at 1 uM after 48 hrs by Annexin V/propidium iodide staining based flow cytometry relative to control; format: functional
HCT-116 [10] = assay: Effect on total H2A protein expression in human HCT116 cells at 0.5 to 4 uM after 8 hrs by Western blot analysis; format: functional, cell-based
Procedure, shortened: (§1)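 HCT116 cells treated with test agents at the indicated concentrations for 8 h. Bmi-1, H2A-K119 ubiquitinated H2A (ub-H2A), total H2A and Ring1b detected by Western blot.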

HCT-116 [11] = assay: Inhibition of colony formation in human HCT116 cells at 0.1 to 0.4 uM after 7 days by crystal violet staining based assay; format: functional, cell-based
Mus musculus [12] = assay: Toxicity in nude mouse xenografted with human HCT116 cells assessed as change in body weight at 10 mg/kg/day, ip for 18 days; format: organism-based; settings: in vivo, 432 h
Mus musculus [13] = assay: Decrease in Bmi1 expression in tumors of nude mouse xenografted with human HCT116 cells at 10 mg/kg/day, ip for 18 days by IHC analysis; format: functional, organism-based
Procedure, shortened: (§2)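 Subcutaneous HCT116 xenografts in nude mice, randomized into groups of n = 6. Dosing was daily intraperitoneal injection for 18 days with DMSO as vehicle control. Mice were then sacrificed, and excised tumors were stained by immunohistochemistry for Ki67 and Bmi-1, compared with vehicle-treated controls.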

HCT-116 [14] = assay: Antitumor activity against human HCT116 cells xenografted in nude mouse assessed as reduction in Ki67 expression in tumor at 10 mg/kg/day, ip for 18 days by IHC analysis; format: functional, organism-based; procedure, shortened: as §2
HCT-116 [15] = assay: Effect on total Ring1b protein expression in human HCT116 cells at 0.5 to 4 uM after 8 hrs by Western blot analysis; format: functional, cell-based; procedure, shortened: as §1
HCT-116 [16] = assay: Antimigratory activity against human HCT116 cells after 24 hrs by crystal violet staining based transwell migration assay; format: functional, cell-based
Procedure, shortened: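 HCT116 cells were tested for migration through a transwell chamber at 0.5 and 1 μM, compared against an untreated (0 μM) control. Significance was assessed versus that control.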

[17] = molecular target: T1, Polycomb complex protein BMI-1 (Homo sapiens) (UniProt P35226); assay: Inhibition of Bmi1 in human HCT116 cells assessed as reduction in H2A-K119Ub level after 8 hrs by Western blot analysis; format: cell-based; procedure, shortened: as §1
T1 sequence (whole entry): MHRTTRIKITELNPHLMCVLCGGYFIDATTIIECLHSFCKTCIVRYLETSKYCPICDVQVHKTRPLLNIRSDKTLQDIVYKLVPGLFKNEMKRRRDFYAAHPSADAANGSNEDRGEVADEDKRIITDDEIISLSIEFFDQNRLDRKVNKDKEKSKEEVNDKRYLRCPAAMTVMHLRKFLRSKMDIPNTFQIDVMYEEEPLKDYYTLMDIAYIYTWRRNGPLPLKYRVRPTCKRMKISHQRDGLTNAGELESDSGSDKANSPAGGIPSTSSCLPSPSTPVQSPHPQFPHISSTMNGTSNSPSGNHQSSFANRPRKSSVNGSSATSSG

HCT-116 [18] = assay: Antitumor activity against human HCT116 cells xenografted in nude mouse assessed as tumor growth inhibition at 10 mg/kg/day, ip for 18 days; format: functional, organism-based
Procedure, shortened: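 Nude mice bearing subcutaneous HCT116 tumors, randomized four groups (n = 6 each), including a DMSO vehicle group. Dosing was intraperitoneal once daily for 18 days, then sacrifice. Removed tumors were weighed and tumor volume recorded, and body weight was followed. Significance was tested versus vehicle control.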

IC50 (HCT-116 [1])	IC50 (HCT-8)	IC50 (HT-29)	Compound	IC50 [2]	selectivity ratio [4]	selectivity ratio [5]	selectivity ratio [6]	other results
1310 nM	–	–	COc1cc2c(cc1C(=O)Oc1ccccc1)CC[C@H]1C(C)(C)C(=O)C(C#N)=C[C@]21C	–	–	–	–	–
570 nM	–	–	COc1cc2c(cc1C(=O)Nc1ccc(C#N)cc1)CC[C@H]1C(C)(C)C(=O)C(C#N)=C[C@]21C	–	–	–	–	–
300 nM	600 nM	540 nM	COc1cc2c(cc1C(=O)Nc1ccc(OC(F)(F)F)cc1)CC[C@H]1C(C)(C)C(=O)C(C#N)=C[C@]21C	3220 nM	5.4 to 10.7	5.4 to 10.7	5.4 to 10.7	Ratio IC50 (HCT-116 [3]): 2
850 nM	–	–	COc1cc2c(cc1C(=O)Nc1ccc(C(N)=O)cc1)CC[C@H]1C(C)(C)C(=O)C(C#N)=C[C@]21C	–	–	–	–	–
4560 nM	5670 nM	4090 nM	COc1cc2c(cc1C(=O)Nc1ccc(OC(F)(F)F)cc1)CC[C@H]1C(C)(C)C(=O)C=C[C@]21C	17100 nM	3 to 3.8	3 to 3.8	3 to 3.8	inhibition (HCT-116 [7]): inactive
670 nM	–	–	COc1cc2c(cc1C(=O)Nc1ccc(Cl)cc1)CC[C@H]1C(C)(C)C(=O)C(C#N)=C[C@]21C	–	–	–	–	–
650 nM	590 nM	610 nM	COc1cc(Br)c(Nc2nc(-c3c(C)nc4ncccn34)cs2)c(Br)c1	1030 nM	1.6 to 1.7	1.6 to 1.7	1.6 to 1.7	Activity (HCT-116 [8]): 79.7%; Activity (HCT-116 [9]): 14.74%; Activity (HCT-116 [10]): inactive; inhibition (HCT-116 [11]): Active; Activity (Mus musculus [12]): Non-Toxic; Activity (Mus musculus [13]): Active; Activity (HCT-116 [14]): Active; inhibition (HCT-116 [7]): Dose-dependent effect; IC50 (HCT-116 [7]; HCT-116, 8 h): 700 nM; Activity (HCT-116 [15]): inactive; Activity (HCT-116 [16]): Dose-dependent effect; inhibition [17]: Dose-dependent effect; TGI (HCT-116 [18]): Active
760 nM	–	–	COc1cc2c(cc1C(=O)Nc1ccccc1)CC[C@H]1C(C)(C)C(=O)C(C#N)=C[C@]21C	–	–	–	–	–
530 nM	–	–	COc1cc2c(cc1C(=O)Nc1ccc(Br)cc1)CC[C@H]1C(C)(C)C(=O)C(C#N)=C[C@]21C	–	–	–	–	–
8540 nM	–	–	CNC(=O)c1cc2c(cc1OC)[C@@]1(C)C=C(C#N)C(=O)C(C)(C)[C@@H]1CC2	–	–	–	–	–
690 nM	–	–	COC(=O)c1ccc(NC(=O)c2cc3c(cc2OC)[C@@]2(C)C=C(C#N)C(=O)C(C)(C)[C@@H]2CC3)cc1	–	–	–	–	–
900 nM	1310 nM	1620 nM	COc1cc2c(cc1C(=O)NNc1ccc(OC(F)(F)F)cc1)CC[C@H]1C(C)(C)C(=O)C(C#N)=C[C@]21C	4550 nM	2.8 to 5	2.8 to 5	2.8 to 5	–
430 nM	580 nM	560 nM	COc1cc2c(cc1C(=O)Nc1cccc(OC(F)(F)F)c1)CC[C@H]1C(C)(C)C(=O)C(C#N)=C[C@]21C	3570 nM	6.2 to 8.3	6.2 to 8.3	6.2 to 8.3	–
2100 nM	–	–	COc1cc2c(cc1C(=O)Nc1ccc(C(C)=O)cc1)CC[C@H]1C(C)(C)C(=O)C(C#N)=C[C@]21C	–	–	–	–	inhibition (HCT-116 [7]): Active
820 nM	–	–	CCOc1ccc(NC(=O)c2cc3c(cc2OC)[C@@]2(C)C=C(C#N)C(=O)C(C)(C)[C@@H]2CC3)cc1	–	–	–	–	–
> 50000 nM	–	–	COc1cc2c(cc1C(=O)NCC(=O)O)CC[C@H]1C(C)(C)C(=O)C(C#N)=C[C@]21C	–	–	–	–	–
750 nM	–	–	COc1cc2c(cc1C(=O)Nc1ccc(N)cc1)CC[C@H]1C(C)(C)C(=O)C(C#N)=C[C@]21C	–	–	–	–	–
560 nM	–	–	C=CCOc1ccc(NC(=O)c2cc3c(cc2OC)[C@@]2(C)C=C(C#N)C(=O)C(C)(C)[C@@H]2CC3)cc1	–	–	–	–	–
250 nM	290 nM	280 nM	COC(=O)[C@]12CCC(C)(C)C[C@H]1[C@H]1C(=O)C=C3[C@@]4(C)C=C(C#N)C(=O)C(C)(C)[C@@H]4CC[C@@]3(C)[C@]1(C)CC2 [BARDOXOLONE METHYL]	2100 nM	7.2 to 8.4	7.2 to 8.4	7.2 to 8.4	inhibition (HCT-116 [7]): Active
> 50000 nM	–	–	COc1cc2c(cc1C(=O)O)CC[C@H]1C(C)(C)C(=O)C(C#N)=C[C@]21C	–	–	–	–	–
320 nM	–	–	COc1cc2c(cc1C(=O)Nc1ccc(C(F)(F)F)cc1)CC[C@H]1C(C)(C)C(=O)C(C#N)=C[C@]21C	–	–	–	–	–
1040 nM	1600 nM	1370 nM	COc1cc2c(cc1C(=O)NCc1ccc(OC(F)(F)F)cc1)CC[C@H]1C(C)(C)C(=O)C(C#N)=C[C@]21C	5190 nM	3.2 to 5	3.2 to 5	3.2 to 5	–

Compound	IC50 (HCT-116 [1])	IC50 (HCT-8)	IC50 (HT-29)	IC50 [2]	selectivity ratio [4]	selectivity ratio [5]	selectivity ratio [6]	other results
CC1(C)C(=O)C(C#N)=C[C@]2(C)c3cc(O)c(C(=O)Nc4ccc(OC(F)(F)F)cc4)cc3CC[C@@H]12	2000 nM	3060 nM	2380 nM	13800 nM	4.5 to 6.9	4.5 to 6.9	4.5 to 6.9	inhibition (HCT-116 [7]): inactive
